Test results from ChEMBL document CHEMBL2086239, “Synthesis and biological evaluation of combretastatin-amidobenzothiazole conjugates as potential anticancer agents” (Eur J Med Chem, 2012).
Active and inactive are the calls of the source. The rule behind the calls is not given here.

Key:
MCF7 [1] = assay: Cell cycle arrest in human MCF7 cells assessed as accumulation at S phase at 4 uM after 24 hrs by FACS analysis (reference value: 6.79%); assay type: functional
THP-1 = assay: Cytotoxicity against human THP1 cells after 48 hrs assessed as inhibition of cell growth at 10 uM after 48 hrs by SRB assay relative to control; assay type: functional; details: THP-1, 48 h, read-out: GI
Outline: (§1)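 SRB protein assay in DMEM with 10% FBS at 37 °C, 5% CO2, 100% relative humidity. Cells seeded in 96-well plates, incubated 24 h, then exposed to drug at 10 µM for 48 h and processed per standard protocol. Absorbance read at 560 nm; growth percentage calculated for test wells relative to control wells.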

COLO 205 = assay: Cytotoxicity against human COLO205 cells after 48 hrs assessed as inhibition of cell growth at 10 uM after 48 hrs by SRB assay relative to control; assay type: functional; details: COLO 205, 48 h, read-out: GI; outline: as §1
MCF7 [2] = assay: Cell cycle arrest in human MCF7 cells assessed as accumulation at G1 phase at 4 uM after 24 hrs by FACS analysis (reference value: 58.33%); assay type: functional
HEp-2 = assay: Cytotoxicity against human Hep2 cells after 48 hrs assessed as inhibition of cell growth at 10 uM after 48 hrs by SRB assay relative to control; assay type: functional; details: for inhibition of growth at 10 µM: HEp-2, 48 h, read-out: GI; outline: as §1
MCF7 [3] = assay: Cytotoxicity against human MCF7 cells after 48 hrs assessed as inhibition of cell growth at 10 uM after 48 hrs by SRB assay relative to control; assay type: functional; details: MCF7, 48 h, read-out: GI; outline: as §1
PC-3 = assay: Cytotoxicity against human PC3 cells after 48 hrs assessed as inhibition of cell growth at 10 uM after 48 hrs by SRB assay relative to control; assay type: functional; details: PC-3, 48 h, read-out: GI; outline: as §1
A549 = assay: Cytotoxicity against human A549 cells assessed as inhibition of cell growth at 10 uM after 48 hrs by SRB assay relative to control; assay type: functional; details: for inhibition of growth at 10 µM: A549, 48 h, read-out: GI; outline: as §1
MCF7 [4] = assay: Cell cycle arrest in human MCF7 cells assessed as accumulation at G2/M phase at 4 uM after 24 hrs by FACS analysis (reference value: 34.88%); assay type: functional
IMR-32 = assay: Cytotoxicity against human IMR32 cells after 48 hrs assessed as inhibition of cell growth at 10 uM after 48 hrs by SRB assay relative to control; assay type: functional; details: for inhibition of growth at 10 µM: IMR-32, 48 h, read-out: GI; outline: as §1
MCF7 [5] = assay: Inhibition of microtubule organization in human MCF7 cells at 4 uM after 24 hrs by immunofluorescence analysis; assay type: cell-based
Outline: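 MCF-7 cells were grown in DMEM with 10% fetal calf serum and penicillin/streptomycin at 37 °C and 5% CO2. Cells on cover slips were treated for 24 h, then fixed in 4% paraformaldehyde for 20 min. They were permeabilised with 0.2% Triton X-100, held in methanol at 4 °C overnight and blocked with 1% BSA. Staining used anti-α-tubulin (1:100, 2 h RT), FITC secondary and a DAPI/PI mount, with confocal imaging.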

Which results are given for `COc1ccc(/C=C\c2cc(OC)c(OC)c(OC)c2)cc1OCC(=O)Nc1nc2ccc(C)cc2s1`?
Activity (MCF7 [1]): 15.53%; inhibition of growth at 10 µM (THP-1): 27%; inhibition of growth at 10 µM (COLO 205): 33%; Activity (MCF7 [2]): 41.7%; inhibition of growth at 10 µM (HEp-2): 44%; inhibition of growth at 10 µM (MCF7 [3]): 57%; inhibition of growth at 10 µM (PC-3): 22%; inhibition of growth at 10 µM (A549): 37%; Activity (MCF7 [4]): 42.82%; growth inhibition (GI) (IMR-32): inactive

What does the source list for `COc1ccc(/C=C\c2cc(OC)c(OC)c(OC)c2)cc1OCC(=O)Nc1nc2cc(C)c(C)cc2s1`?
Activity (MCF7 [1]): 3.04%; inhibition of growth at 10 µM (THP-1): 76%; inhibition of growth at 10 µM (COLO 205): 51%; Activity (MCF7 [2]): 80.59%; inhibition of growth at 10 µM (HEp-2): 23%; inhibition of growth at 10 µM (MCF7 [3]): 68%; inhibition of growth at 10 µM (PC-3): 36%; inhibition of growth at 10 µM (A549): 41%; Activity (MCF7 [4]): 16.37%; inhibition of growth at 10 µM (IMR-32): 55%

Which inhibition of growth at 10 µM (THP-1) does the source give for `COc1cccc2c1C(=O)c1c(O)c3c(c(O)c1C2=O)C[C@@](O)(C(=O)CO)C[C@@H]3O[C@H]1C[C@H](N)[C@H](O)[C@H](C)O1` [DOXORUBICIN] here?
The inhibition of growth at 10 µM was 83%.

What about the inhibition of growth at 10 µM (COLO 205) of the same compound?
The inhibition of growth at 10 µM was 26%.

What about the inhibition of growth at 10 µM (HEp-2) of the same compound?
The inhibition of growth at 10 µM was 56%.

And the inhibition of growth at 10 µM (MCF7 [3])?
The inhibition of growth at 10 µM was 45%.

What about the inhibition of growth at 10 µM (PC-3) of the same compound?
The inhibition of growth at 10 µM was 75%.

What about the inhibition of growth at 10 µM (A549) of the same compound?
The inhibition of growth at 10 µM was 52%.

What about the inhibition of growth at 10 µM (IMR-32) of the same compound?
The inhibition of growth at 10 µM was 73%.

Which results are given for `COc1ccc(/C=C\c2cc(OC)c(OC)c(OC)c2)cc1OCC(=O)Nc1nc2ccc([N+](=O)[O-])cc2s1`?
inhibition of growth at 10 µM (THP-1): 80%; inhibition of growth at 10 µM (COLO 205): 46%; growth inhibition (GI) (HEp-2): inactive; inhibition of growth at 10 µM (MCF7 [3]): 69%; inhibition of growth at 10 µM (PC-3): 47%; inhibition of growth at 10 µM (A549): 50%; inhibition of growth at 10 µM (IMR-32): 88%

For `COc1ccc(/C=C\c2cc(OC)c(OC)c(OC)c2)cc1OCC(=O)Nc1nc2c(C)cccc2s1`, which Activity (MCF7 [1]) is on record?
The Activity was 3.46%.

What about the inhibition of growth at 10 µM (THP-1) of the same compound?
Its inhibition of growth at 10 µM is 19%.

And the inhibition of growth at 10 µM (COLO 205)?
The inhibition of growth at 10 µM was 24%.

What about the Activity (MCF7 [2]) of the same compound?
The Activity was 68.06%.

And the “growth inhibition (GI)” value (HEp-2)?
Its value is “inactive”.

And the inhibition of growth at 10 µM (MCF7 [3])?
The inhibition of growth at 10 µM was 29%.

What about the inhibition of growth at 10 µM (PC-3) of the same compound?
The inhibition of growth at 10 µM was 24%.

What about the “growth inhibition (GI)” value (A549) of the same compound?
The value was “inactive”.

And the Activity (MCF7 [4])?
Its Activity is 28.48%.

What about the inhibition of growth at 10 µM (IMR-32) of the same compound?
Its inhibition of growth at 10 µM is 34%.

For `COC(=O)Nc1nc2cc(C(=O)c3cccs3)ccc2[nH]1`, which inhibition (MCF7 [5]) is on record?
The inhibition was “Active”.

How did the Activity (MCF7 [1]) turn out when `CCOc1ccc2nc(NC(=O)COc3cc(/C=C\c4cc(OC)c(OC)c(OC)c4)ccc3OC)sc2c1` was run?
Its Activity is 13.91%.

What about the inhibition of growth at 10 µM (THP-1) of the same compound?
Its inhibition of growth at 10 µM is 37%.

And the inhibition of growth at 10 µM (COLO 205)?
Its inhibition of growth at 10 µM is 45%.

And the Activity (MCF7 [2])?
The Activity was 48.43%.

And the inhibition of growth at 10 µM (HEp-2)?
Its inhibition of growth at 10 µM is 49%.

And the inhibition of growth at 10 µM (MCF7 [3])?
The inhibition of growth at 10 µM was 35%.

What about the inhibition of growth at 10 µM (PC-3) of the same compound?
Its inhibition of growth at 10 µM is 37%.

What about the inhibition of growth at 10 µM (A549) of the same compound?
Its inhibition of growth at 10 µM is 27%.

And the Activity (MCF7 [4])?
The Activity was 37.67%.

What about the inhibition of growth at 10 µM (IMR-32) of the same compound?
Its inhibition of growth at 10 µM is 54%.

Which inhibition of growth at 10 µM (THP-1) does the source give for `COc1ccc(/C=C\c2cc(OC)c(OC)c(OC)c2)cc1OCC(=O)Nc1ccc2ncsc2c1` here?
Its inhibition of growth at 10 µM is 41%.

And the inhibition of growth at 10 µM (COLO 205)?
Its inhibition of growth at 10 µM is 11%.

And the inhibition of growth at 10 µM (HEp-2)?
Its inhibition of growth at 10 µM is 20%.

And the inhibition of growth at 10 µM (MCF7 [3])?
Its inhibition of growth at 10 µM is 19%.

And the inhibition of growth at 10 µM (PC-3)?
The inhibition of growth at 10 µM was 58%.

What about the “growth inhibition (GI)” value (A549) of the same compound?
Its value is “inactive”.

And the inhibition of growth at 10 µM (IMR-32)?
Its inhibition of growth at 10 µM is 46%.

For `COc1ccc(/C=C\c2cc(OC)c(OC)c(OC)c2)cc1OCC(=O)Nc1nc2ccc(Cl)cc2s1`, which inhibition of growth at 10 µM (THP-1) is on record?
Its inhibition of growth at 10 µM is 70%.

And the inhibition of growth at 10 µM (COLO 205)?
The inhibition of growth at 10 µM was 17%.

What about the inhibition of growth at 10 µM (HEp-2) of the same compound?
The inhibition of growth at 10 µM was 47%.

And the inhibition of growth at 10 µM (MCF7 [3])?
The inhibition of growth at 10 µM was 21%.

And the inhibition of growth at 10 µM (PC-3)?
Its inhibition of growth at 10 µM is 41%.

What about the “growth inhibition (GI)” value (A549) of the same compound?
The value was “inactive”.

What about the inhibition of growth at 10 µM (IMR-32) of the same compound?
Its inhibition of growth at 10 µM is 51%.
